Rows were chosen to be rich in hits. Some 1.8% of all compounds tested hit in one or more screens of this group.
M4 antag: blocks acetylcholine activation of human M4 receptor; P08173; CHO-hM4 cells, ACh EC80, Fluo-8 calcium fluorescence; inhibition, % at 3 µM; hit rate 0.73% among 360,000;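 active = inhibition above its plate's cutoff, the mean inhibition of sample wells plus 3 SD, cut at about 27% in these data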
M4 ag: CHRM4 agonism in calcium assay; CHO-K1 hM4/Gqi5, Fluo-8 calcium fluorescence; vehicle 0%, full acetylcholine response 100%; P08173; hit rate 0.14% among 360,000; activation, % at 3 µM;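 active = activation above the run mean over all test wells plus 3 SD, cut at about 32% in these data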;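 note: peak over basal fluorescence ratio per well then scaled between controls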
CHRM5 agonist: CHRM5 agonism in calcium assay; AID 624037; activation, % at 3 µM; P08912; CHO-K1 hM5 cells, Fluo-8 calcium fluorescence; 0% DMSO wells, 100% maximal acetylcholine response; hit rate 0.19% among 360,000;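 active = activation above the run's mean over test compounds plus 3 SD, cut at about 23% in these data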;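 note: signal is peak over basal fluorescence ratio across the kinetic read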
CHRM5 PAM: potentiates acetylcholine response at human M5 receptor; hit rate 0.3% among 360,000; activation, % at 3 µM; CHO-K1 hM5, Fluo-8 calcium, ACh EC20 PAM; 0% = ACh EC20, 100% = ACh EC100; P08912;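 active = activation above the run cutoff, the mean activation of all test compounds plus 3 SD, cut at about 18% in these data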
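Assay system: CHO-K1 hM5 cells. Also added: acetylcholine at EC20 concentration, added after compound. Dosing: 3 µM, single dose. Times: compound preincubation 140 s before EC20 acetylcholine addition. Signal: Fluo-8 calcium fluorescence. Measure: % activation relative to EC20 and EC100 ACh responses. Repeats: singlicate, one well per test compound.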
M5 antag: CHRM5 antagonism in calcium assay | P08912 | CHO-hM5 cells, Fluo-8 calcium fluorescence, ACh EC80 | inhibition, % at 3 µM | hit rate 0.59% among 360,000 | AID 624040;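 active = inhibition above a per-plate cutoff, the mean of that plate's test compounds plus 3 SD, cut at about 27% in these data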
CHRM4 PAM: CHRM4 positive allosteric modulation. P08173. CHO-K1 hM4/Gqi5, Fluo-8 calcium fluorescence, ACh EC20; 0% = ACh EC20, 100% = maximal ACh. activation, % at 3 µM. hit rate 0.4% among 360,000;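 active = activation above its plate's cutoff, the mean activation of sample wells plus 3 SD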
A number is an active result.

CN(C)CCNc1ccc(Cl)cc1[N+](=O)[O-] was read as M4 antag inactive, M4 ag inactive, CHRM5 agonist inactive, CHRM5 PAM inactive, M5 antag 30.3 and CHRM4 PAM inactive.
For COc1ccc(CC(=O)OCN2C(=O)c3ccccc3C2=O)cc1 the results were M4 antag inactive, M4 ag inactive, CHRM5 agonist inactive, CHRM5 PAM inactive, M5 antag inactive and CHRM4 PAM inactive.
CCC(C)n1c(C)cc(=O)n1C(C)CC (stereo not given) was read as M4 antag inactive, M4 ag inactive, CHRM5 agonist inactive, CHRM5 PAM inactive, M5 antag inactive and CHRM4 PAM inactive.
Cc1ccc(S(=O)(=O)N2C=CC(C(F)(F)F)=NCC2)cc1 was read as M4 antag inactive, M4 ag inactive, CHRM5 agonist inactive, CHRM5 PAM inactive, M5 antag inactive and CHRM4 PAM 18.4.
CCCC(=O)N1CCN(c2nc3ccc(CC)cc3s2)CC1 was read as M4 antag inactive, M4 ag inactive, CHRM5 agonist inactive, CHRM5 PAM inactive, M5 antag inactive and CHRM4 PAM inactive.
Cn1cc(CNC(=O)c2cc(COc3ccc4c(c3)CCCC4)on2)cn1 was read as M4 antag inactive, M4 ag inactive, CHRM5 agonist inactive, CHRM5 PAM inactive, M5 antag inactive and CHRM4 PAM inactive.
For OCC[C@@H]1C[C@H](O)[C@@H](O)[C@]2(OCc3ccccc32)O1 the results were M4 antag inactive, M4 ag inactive, CHRM5 agonist inactive, CHRM5 PAM inactive, M5 antag inactive and CHRM4 PAM inactive.
For O=C(CN1C(=O)CSc2ccc(S(=O)(=O)N3CCOCC3)cc21)NCCc1ccccc1 the results were M4 antag inactive, M4 ag inactive, CHRM5 agonist inactive, CHRM5 PAM inactive, M5 antag inactive and CHRM4 PAM inactive.
Screening Cc1ccc(NC(=O)C2(C)CCN2Cc2csc3ccccc23)cc1 (stereo not given) returned M4 antag 45.9, M4 ag inactive, CHRM5 agonist inactive, CHRM5 PAM inactive, M5 antag inactive and CHRM4 PAM inactive.
`Cc1ccc(NC(=O)N2CCc3ccccc3C2)c(C)c1` gave M4 antag inactive, M4 ag inactive, CHRM5 agonist inactive, CHRM5 PAM inactive, M5 antag inactive and CHRM4 PAM 19.0.
Screening CCC1CCCCN1CCCNC(=O)CSc1nc2nc(C)c(Cc3ccccc3)c(C)n2n1 (stereo not given) returned M4 antag inactive, M4 ag inactive, CHRM5 agonist inactive, CHRM5 PAM inactive, M5 antag inactive and CHRM4 PAM inactive.
`C/C(=N\NC(=O)c1ccc2c(c1)OCO2)c1ccc(C(=O)O)s1` gave M4 antag inactive, M4 ag inactive, CHRM5 agonist inactive, CHRM5 PAM inactive, M5 antag 28 and CHRM4 PAM inactive.
For COc1cc(-c2coc3c(C(=O)NC4CCCCC4)cccc23)ccc1O the results were M4 antag inactive, M4 ag inactive, CHRM5 agonist inactive, CHRM5 PAM inactive, M5 antag inactive and CHRM4 PAM inactive.
`Cc1ccccc1Cc1c(C)nc2nc(SCC(=O)NCCCN3CCCC3)nn2c1C` gave M4 antag inactive, M4 ag inactive, CHRM5 agonist inactive, CHRM5 PAM inactive, M5 antag inactive and CHRM4 PAM inactive.
`CCC(O)CNC(=O)NC(=C(Cl)Cl)c1ccc(C)c(F)c1` (stereo not given) gave M4 antag inactive, M4 ag inactive, CHRM5 agonist inactive, CHRM5 PAM 22, M5 antag inactive and CHRM4 PAM inactive.
`CC1CC1C(=O)N1CCN(S(=O)(=O)c2cccc(F)c2)CC1` (stereo not given) gave M4 antag inactive, M4 ag inactive, CHRM5 agonist inactive, CHRM5 PAM inactive, M5 antag inactive and CHRM4 PAM inactive.
